Experimental data reported in ChEMBL document CHEMBL3414521, “Discovery of the 2-phenyl-4,5,6,7-Tetrahydro-1H-indole as a novel anti-hepatitis C virus targeting scaffold” (Eur J Med Chem, 2015).
The source made the active and inactive calls. No cut-off for these calls is given here.

Legend:
Hepatitis C virus [1] = assay: Antiviral activity against HCV genotype 2a infected in HuH7.5-FGR-JC1_Rluc2A cells at 50 uM by […] luciferase reporter gene assay; type: functional, Hepacivirus hominis
[2] = Selectivity index, ratio of CC50 for human Huh7.5 cells to EC50 for HCV genotype 1b infected in HuH7/Rep-Feo1b cells; design: species or system Huh-7
Hepacivirus hominis = assay: Inhibition of recombinant HCV hexa histidine-tagged NS5B Cdelta21 RNA dependent RNA polymerase expressed in Escherichia coli at 50 uM after 60 mins by liquid scintillation counting analysis
Hepatitis C virus [3] = assay: Antiviral activity against HCV genotype 2a infected in HuH7.5-FGR-JC1_Rluc2A cells by […]; type: functional, Hepacivirus hominis
[4] = test system: Hepatitis C virus (isolate Con1); assay: Inhibition of HCV Con1 genotype 1b C-terminal His-tagged NS3 helicase lacking N-terminal protease using fluorescent DNA as substrate at 500 uM
Procedure, shortened: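 Molecular beacon unwinding assay: 12.5 nM NS3h, 5 nM fluorescent DNA substrate, 1 mM ATP, 25 mM MOPS pH 6.5, 1.25 mM MgCl2, 5% DMSO, 5 µg/ml BSA, 0.01% Tween20, 0.05 mM DTT; compounds up to 500 μM.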

Hepatitis C virus [5] = assay: Antiviral activity against HCV genotype 1b infected in HuH7/Rep-Feo1b cells at 50 uM by firefly luciferase reporter gene assay; type: functional, Hepacivirus hominis; conditions: Huh-7
Procedure, shortened: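 Replicon reporter cells (gt 1b in Huh7/Rep-Feo1b, firefly luciferase; gt 2a in Huh7.5-FGR-JC1-Rluc2A, Renilla luciferase) kept in DMEM with 10% FCS and 0.5 mg/mL G418, 37 °C, 5% CO2. About 1×10^4 cells per well were treated at 50 μM for 48 h in 1.0% DMSO. Luciferase signal was read relative to DMSO-treated cells as % inhibition.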

[6] = Selectivity index, ratio of CC50 for human Huh7.5 cells to EC50 for HCV genotype 2a infected in HuH7.5-FGR-JC1_Rluc2A cells; design: species or system Huh-7
[7] = Cytotoxicity against human Huh7.5 cells after 48 hrs by MTS assay; type: cell-based; conditions: huh-7, 48 h
Procedure, shortened: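 Parental Huh7.5 cells grown in DMEM with 10% FCS without G418, 37 °C, 5% CO2; treated at 6–8 doses for 48 h. Viability by MTS bioreduction to formazan; CC50 as concentration halving MTS conversion relative to DMSO controls, mean ± SD of three independent experiments.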

[8] = Inhibition of HCV Con1 genotype 1b C-terminal His-tagged NS3 helicase lacking N-terminal protease using ATP/RNA as substrate after 15 mins by malachite green-based assy; design: species or system Hepatitis C virus (isolate Con1)
Procedure, shortened: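 NS3h (con1 gt 1b, C-terminal His-tag, protease-deleted) at 4 nM with 1 μM polyU RNA (nucleotide), 25 mM MOPS pH 6.5, 1.25 mM MgCl2, 1 mM ATP, 33 µg/ml BSA, 0.07% Tween 20, 0.3 mM DTT, 10% DMSO; started with ATP, 15 min, 37 °C. Phosphate by malachite green, A630. Two-fold series 0.5 mM–0.78 µM, duplicate; variable-slope fit, mean ± SD.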

Hepatitis C virus [9] = assay: Antiviral activity against HCV genotype 1b infected in HuH7/Rep-Feo1b cells by firefly luciferase reporter gene assay; type: functional, cell-based, Hepacivirus hominis; conditions: Huh-7
Procedure, shortened: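 Huh7 cells carrying autonomously replicating gt 1b replicon with firefly luciferase reporter; ~1×10^4 cells/well treated 48 h, 1.0% DMSO final. Primary screen at 50 μM; actives titrated over 8–12 quarter-log dilutions. Luciferase signal relative to DMSO-treated controls; EC50 from dose-response curves, mean ± SD of three independent experiments.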

Hepatitis C virus [10] = assay: Antiviral activity against HCV genotype 1b infected in human MH14 cells assessed as inhibition of replication after 48 hrs by RT-PCR analysis; type: functional; conditions: Hepacivirus hominis
Procedure, shortened: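 Stable gt 1b subgenomic replicon cells (MH-14), reporter-free, exposed to compound; total RNA isolated by spin-column kit, quantified spectrophotometrically, and HCV RNA measured by quantitative RT-PCR.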

Heme oxygenase 1 = biological target: T1, Heme oxygenase 1 (Homo sapiens, UniProt P09601); assay: Effect on heme oxygenase-1 (unknown origin)-mediated HCV replication in human MH14 cells transfected with pHO-1-Luc by luciferase reporter gene assay; type: ADME, cell-based
T1 sequence (P09601 whole entry): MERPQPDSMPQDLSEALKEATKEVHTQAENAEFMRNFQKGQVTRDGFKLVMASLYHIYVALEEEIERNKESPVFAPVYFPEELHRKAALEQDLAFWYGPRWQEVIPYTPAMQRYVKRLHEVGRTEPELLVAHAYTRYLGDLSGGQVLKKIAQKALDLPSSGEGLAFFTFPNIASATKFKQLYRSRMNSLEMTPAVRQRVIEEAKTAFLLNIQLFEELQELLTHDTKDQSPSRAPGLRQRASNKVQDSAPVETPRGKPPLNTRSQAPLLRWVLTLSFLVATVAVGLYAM
Procedure, shortened: (§1)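 MH-14 replicon cells transfected with 300 ng of the reporter plasmid (pCOX-2-FLuc, pHO-1-Luc, pISRE-Luc or p3xARE-Luc); 16 h later treated with compound at 5, 10 and 25 μM or DMSO for 48 h. Firefly luciferase read, normalized to Renilla luciferase for transfection efficiency.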

[11] = Effect on anti-oxidant response element (unknown origin)-mediated HCV replication in human MH14 cells transfected with p3xARE-Luc by luciferase reporter gene assay; type: ADME, cell-based; procedure, shortened: as §1
[12] = test system: Internal ribosome entry site (IRES); assay: Effect on HCV IRES-mediated translation infected in human Huh 7.5 cells by dual-glo luciferase assay; type: cell-based; conditions: Hepacivirus hominis
[13] = biological target: T2, Prostaglandin G/H synthase 2 (Homo sapiens, UniProt P35354); assay: Effect on cyclooxygenase-2 (unknown origin)-mediated HCV replication in human MH14 cells transfected with pCOX-2-Fluc by luciferase reporter gene assay; type: ADME, cell-based; procedure, shortened: as §1
T2 sequence (P35354 whole entry): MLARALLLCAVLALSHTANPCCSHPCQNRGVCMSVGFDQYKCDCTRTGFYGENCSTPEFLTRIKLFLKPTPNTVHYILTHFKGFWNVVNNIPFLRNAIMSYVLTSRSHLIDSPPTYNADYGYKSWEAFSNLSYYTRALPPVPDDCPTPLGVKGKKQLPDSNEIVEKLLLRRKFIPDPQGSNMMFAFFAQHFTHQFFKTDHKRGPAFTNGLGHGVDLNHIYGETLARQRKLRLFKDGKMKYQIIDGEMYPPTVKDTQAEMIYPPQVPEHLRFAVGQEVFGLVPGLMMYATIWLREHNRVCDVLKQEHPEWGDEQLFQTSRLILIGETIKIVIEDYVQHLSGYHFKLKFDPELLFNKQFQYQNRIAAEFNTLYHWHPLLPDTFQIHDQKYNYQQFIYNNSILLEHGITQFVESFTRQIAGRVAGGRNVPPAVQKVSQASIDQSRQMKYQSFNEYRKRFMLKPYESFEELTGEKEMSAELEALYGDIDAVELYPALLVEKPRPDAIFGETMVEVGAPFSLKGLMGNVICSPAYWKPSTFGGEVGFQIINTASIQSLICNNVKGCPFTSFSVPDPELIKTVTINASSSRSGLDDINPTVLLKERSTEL

[14] = Effect on interferon-stimulated response element (unknown origin)-mediated HCV replication in human MH14 cells transfected with pISRE-Luc by luciferase reporter gene assay; type: ADME, cell-based; procedure, shortened: as §1

| Structure (SMILES) | inhibition at 50 µM (Hepatitis C virus [1]) | Ratio CC50/EC50 [2] | inhibition (Hepacivirus hominis) | EC50 (Hepatitis C virus [3]) | inhibition [4] | inhibition at 50 µM (Hepatitis C virus [5]) | Ratio CC50/EC50 [6] | CC50 [7] | IC50 [8] | EC50 (Hepatitis C virus [9]) | inhibition (Hepatitis C virus [10]) | inhibition (INH) (Heme oxygenase 1) | inhibition (INH) [11] | inhibition [12] | inhibition (INH) [13] | inhibition (INH) [14] |
| --- | --- | --- | --- | --- | --- | --- | --- | --- | --- | --- | --- | --- | --- | --- | --- | --- |
| COc1ccc(-c2cc3c(n2Cc2ccccc2)CCCC3)cc1 | 96% | 12 | inactive | 4.9 µM | inactive | 99% | 28 | 137 µM | > 1000 µM | 11.8 µM |  |  |  |  |  |  |
| O=[N+]([O-])c1ccc(-c2cc3c(n2Cc2ccccc2)CCCC3)cc1 | 98% | 13 | inactive | 7.3 µM | inactive | 75% | 27 | > 200 µM | > 1000 µM | 15 µM |  |  |  |  |  |  |
| Fc1ccc(-n2c(-c3ccccc3)cc3c2CCCC3)cc1 | 66% | >7 | inactive | 12.3 µM | inactive | 71% | >16 | > 200 µM | > 1000 µM | 29.2 µM |  |  |  |  |  |  |
| Nc1ccc(-c2cc3c(n2Cc2ccccc2)CCCC3)cc1 | 88% | 9 | inactive | 8.7 µM | inactive | 66% | 13 | 110 µM | 417 µM | 12.4 µM |  |  |  |  |  |  |
| c1ccc(Cn2c(-c3ccccc3)cc3c2CCCC3)cc1 | 99% | 10 | inactive | 2.6 µM | inactive | 95% | 32 | 80.8 µM | > 1000 µM | 7.9 µM | Dose-dependent effect | Not Active | Not Active | inactive | Not Active | Not Active |
